Measured values from different studies.
Compare with care: the assays were run in different laboratories.
Target: Serine/threonine-protein kinase Nek9 (NEK9, Homo sapiens, UniProt Q8TD19)
Residues used in one study (Q8TD19 1-979): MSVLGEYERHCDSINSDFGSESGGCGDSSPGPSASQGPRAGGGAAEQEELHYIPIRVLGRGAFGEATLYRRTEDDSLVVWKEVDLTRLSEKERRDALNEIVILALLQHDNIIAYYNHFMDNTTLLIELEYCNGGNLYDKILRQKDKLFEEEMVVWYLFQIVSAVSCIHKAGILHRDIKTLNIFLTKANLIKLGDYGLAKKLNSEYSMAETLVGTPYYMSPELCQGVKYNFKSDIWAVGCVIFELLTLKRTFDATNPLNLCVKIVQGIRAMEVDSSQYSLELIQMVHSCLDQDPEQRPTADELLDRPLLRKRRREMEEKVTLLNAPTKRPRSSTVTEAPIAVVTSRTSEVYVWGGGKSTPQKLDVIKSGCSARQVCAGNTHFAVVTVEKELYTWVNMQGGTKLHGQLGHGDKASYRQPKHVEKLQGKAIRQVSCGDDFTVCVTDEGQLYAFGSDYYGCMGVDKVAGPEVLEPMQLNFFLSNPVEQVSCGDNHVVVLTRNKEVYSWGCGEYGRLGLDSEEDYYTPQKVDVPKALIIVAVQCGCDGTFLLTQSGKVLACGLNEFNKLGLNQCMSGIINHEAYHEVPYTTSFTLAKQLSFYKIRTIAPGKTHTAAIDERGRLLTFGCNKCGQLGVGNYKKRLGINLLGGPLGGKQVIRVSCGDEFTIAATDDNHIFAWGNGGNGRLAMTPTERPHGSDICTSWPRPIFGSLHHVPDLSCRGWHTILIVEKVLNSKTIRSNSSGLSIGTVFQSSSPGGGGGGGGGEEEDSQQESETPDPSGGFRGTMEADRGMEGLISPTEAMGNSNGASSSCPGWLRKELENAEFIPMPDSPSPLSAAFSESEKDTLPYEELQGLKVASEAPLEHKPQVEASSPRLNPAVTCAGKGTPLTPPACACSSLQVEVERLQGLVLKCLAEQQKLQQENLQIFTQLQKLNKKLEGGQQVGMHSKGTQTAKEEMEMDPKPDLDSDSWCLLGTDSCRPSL

SMILES | observed | technique | tested at | remaining binding [%]
Cc1cnn2ncc(-c3ccnc(N(C)C)n3)c2c1 | binding |  | 1 µM | 100
CN(C)C(=O)Cn1cc(-c2nc([C@@](C)(c3ccc(-c4cnc(N)nc4)cc3)C3CC3)no2)cn1 | cell-free assay | competition with immobilised ligand | 1 µM | 95
COc1cnc(Nc2cccc(S(N)(=O)=O)c2)nc1N1CCN(c2ccccc2)CC1 | binding | competition with immobilised ligand | 1 µM | 83
CN(CCCC(F)(F)F)c1nccc(-c2cnn3ncccc23)n1 | binding |  | 1 µM | 100
Cc1c(NC(=O)c2cc(C(N)=O)nc3cc(F)ccc23)c(C(F)(F)F)nn1Cc1ccc(C#N)cc1 | cell-free assay | competition with immobilised ligand | 1 µM | 95
Cc1cnc(Nc2ccc(C(=O)N3CCC(N4CCCC4)CC3)cc2)nc1-c1cc2ccccc2s1 | binding | competition with immobilised ligand | 1 µM | 14
Nc1ncc2c(n1)-c1c([nH]c3ccc(C#CC4CC4)cc13)CCCC2 | binding | competition with immobilised ligand | 1 µM | 91
O=C(NCCCN1CCOCC1)c1ccc(Nc2ncc(Cl)c(-c3ccc(Cl)s3)n2)cc1 | binding | competition with immobilised ligand | 1 µM | 13
O=C(NCC1CCOCC1)c1n[nH]cc1NC(=O)c1c(F)cccc1F | binding | competition with immobilised ligand | 1 µM | 92
N[C@@H]1CCN(c2nccc(-c3cnn4ncccc34)n2)C1 | binding |  | 1 µM | 100
O=C(NCCCN1CCOCC1)c1ccc(Nc2nccc(-c3cc4ccccc4s3)n2)cc1 | binding | competition with immobilised ligand | 1 µM | 73
CNC(=O)[C@@H]1CC[C@@H](n2c(-c3ccc4cnccc4c3)nc3ccc(C(=O)NCc4cccc(C(N)=O)c4)cc32)C1 | binding | competition with immobilised ligand | 1 µM | 100
CCCOc1ccc([C@H]2[C@H](C(=O)O)[C@@H](c3ccc4c(c3)OCO4)CN2CC(=O)Nc2c(CC)cccc2CC)cc1 | cell-free assay | competition with immobilised ligand | 1 µM | 95
CC1CCCN1c1nccc(-c2cnn3ncccc23)n1 (stereo not shown) | binding |  | 1 µM | 100
C[C@H](c1ccc(F)cc1)N(Cc1cccc(C(=O)O)c1)C(=O)c1cnc2ccccc2c1 | cell-free assay | competition with immobilised ligand | 1 µM | 100
C[C@@H](c1ccc(-n2cnc3c(N)ncnc32)cc1)N1CCc2nn(C)c(Cc3ccccc3)c2C1=O | binding | competition with immobilised ligand | 0.1 µM | 94
Cc1cc(-n2nc(Cc3cc(F)cc(C(F)(F)F)c3)nc2C)ccc1C(N)=O | cell-free assay | competition with immobilised ligand | 1 µM | 100
CN(c1nccc(-c2cnn3ncccc23)n1)C1CC1 | binding |  | 1 µM | 100
NS(=O)(=O)c1cc(NC(=O)C2(c3ccccc3Cl)CC2)ccc1Oc1cccc(Cl)c1 | cell-free assay | competition with immobilised ligand | 1 µM | 94
C[C@@H]1CCN(c2nccc(-c3cnn4ncccc34)n2)C1 | binding |  | 1 µM | 81
O=C1NC(c2ccccn2)Sc2ccccc21 (stereo not shown) | cell-free assay | competition with immobilised ligand | 1 µM | 75
COc1ccnn2ncc(-c3ccnc(N(C)C)n3)c12 | binding |  | 1 µM | 100
